Data on one molecule can be found in ChEMBL document CHEMBL2150931, “Design, synthesis, and biological activity of a novel series of human sirtuin-2-selective inhibitors” (J Med Chem, 2012).

For test [1], the target named is T1, NAD-dependent protein deacetylase sirtuin-2 (Homo sapiens) (UniProt Q8IXJ6).
T1 sequence (whole entry): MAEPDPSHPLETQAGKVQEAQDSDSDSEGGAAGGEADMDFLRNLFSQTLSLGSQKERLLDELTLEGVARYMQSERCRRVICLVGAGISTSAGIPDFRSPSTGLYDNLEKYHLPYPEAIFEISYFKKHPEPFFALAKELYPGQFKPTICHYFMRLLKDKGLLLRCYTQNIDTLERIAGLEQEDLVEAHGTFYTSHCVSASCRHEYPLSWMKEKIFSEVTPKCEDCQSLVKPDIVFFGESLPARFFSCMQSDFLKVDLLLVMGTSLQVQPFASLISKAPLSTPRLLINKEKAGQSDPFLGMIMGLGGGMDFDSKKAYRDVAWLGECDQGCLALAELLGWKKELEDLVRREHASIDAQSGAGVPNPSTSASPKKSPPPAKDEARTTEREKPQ
Description: Inhibition of SIRT2 in human HCT116 cells assessed as increase in acetylated alpha-tubulin after 8 hrs by Western blot analysis. The class given is cell-based. The following applies: HCT-116. The method, boiled down:
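HCT116 cells grown in McCoy's 5A with 10% FBS. 5×10⁵ cells exposed 8 h to compound at 1 or 10 μM, alongside 20 μM etoposide. SDS lysates equalized by Bradford assay and run on 15% SDS-PAGE, then blotted onto nitrocellulose. Blots probed overnight at 4 °C for acetyl-p53, p53, acetyl-α-tubulin and α-tubulin, and detected by ECL. Signal given as acetylated/total protein ratio.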
In general terms: In western blotting, separated proteins are transferred to a membrane and probed.

In test [2] the target is T1, NAD-dependent protein deacetylase sirtuin-2 (Homo sapiens). Nature of the test: Binding affinity to recombinant SIRT2 by surface plasmon resonance assay. Background: Surface plasmon resonance follows binding to a sensor surface in real time, without labels.
The target of test [3] is T2, NAD-dependent protein deacetylase sirtuin-1 (Homo sapiens, UniProt Q96EB6).
T2 sequence (Q96EB6 whole entry): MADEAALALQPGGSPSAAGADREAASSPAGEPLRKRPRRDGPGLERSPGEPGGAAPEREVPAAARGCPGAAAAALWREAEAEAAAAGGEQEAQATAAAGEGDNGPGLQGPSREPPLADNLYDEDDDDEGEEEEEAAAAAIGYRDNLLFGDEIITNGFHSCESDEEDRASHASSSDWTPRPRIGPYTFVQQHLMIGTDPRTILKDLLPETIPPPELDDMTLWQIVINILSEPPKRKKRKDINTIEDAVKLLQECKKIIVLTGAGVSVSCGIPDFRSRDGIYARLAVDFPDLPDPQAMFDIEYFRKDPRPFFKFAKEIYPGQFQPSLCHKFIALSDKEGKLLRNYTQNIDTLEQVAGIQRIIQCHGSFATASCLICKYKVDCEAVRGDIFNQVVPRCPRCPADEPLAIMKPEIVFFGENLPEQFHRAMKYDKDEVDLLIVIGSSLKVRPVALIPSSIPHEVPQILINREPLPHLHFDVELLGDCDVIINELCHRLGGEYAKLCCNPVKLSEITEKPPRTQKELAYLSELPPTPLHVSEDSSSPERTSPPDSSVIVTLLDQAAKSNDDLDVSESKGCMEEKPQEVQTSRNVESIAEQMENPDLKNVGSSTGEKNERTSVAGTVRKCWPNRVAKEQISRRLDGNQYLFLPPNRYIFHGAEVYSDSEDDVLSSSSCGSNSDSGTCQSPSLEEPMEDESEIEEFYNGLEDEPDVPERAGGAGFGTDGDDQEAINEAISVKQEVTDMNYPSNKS
Description: Inhibition of human recombinant SIRT1 using Fluor de Lys-SIRT as substrate incubated for 60 mins prior to substrate addition measured after 60 mins by fluorimetric analysis. In outline:
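Human recombinant SIRT1 run the same way: 60 min at 37 °C with 1 mM NAD⁺ and serial compound dilutions, then 25 μM Fluor de Lys-SIRT substrate for 60 min. Stopped with nicotinamide-containing Developer II and read 45 min later at ex 360/em 460 nm. IC₅₀ from logit regression of % inhibition vs control; means of ≥3 experiments.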

The target of test [4] is T3, NAD-dependent protein deacetylase sirtuin-2 (Homo sapiens, UniProt Q8IXJ6).
T3 sequence (Q8IXJ6 whole entry): T1 sequence (whole entry)
Description: Inhibition of human recombinant SIRT2 using Fluor de Lys-SIRT as substrate incubated for 60 mins prior to substrate addition measured after 60 mins by fluorimetric analysis. In outline: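 Human recombinant SIRT2 preincubated with 1 mM NAD⁺ and serial compound dilutions for 60 min at 37 °C, then 25 μM Fluor de Lys-SIRT substrate added. Reaction stopped at 60 min with Developer II containing nicotinamide. Fluorescence read 45 min later at ex 360/em 460 nm. % inhibition taken against control wells. IC₅₀ obtained by regression of log[Inh] vs logit % inhibition; means of ≥3 experiments.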

Test [5] deals with T4, Polyamine deacetylase HDAC10 (Homo sapiens, UniProt Q969S8).
T4 sequence (Q969S8 whole entry): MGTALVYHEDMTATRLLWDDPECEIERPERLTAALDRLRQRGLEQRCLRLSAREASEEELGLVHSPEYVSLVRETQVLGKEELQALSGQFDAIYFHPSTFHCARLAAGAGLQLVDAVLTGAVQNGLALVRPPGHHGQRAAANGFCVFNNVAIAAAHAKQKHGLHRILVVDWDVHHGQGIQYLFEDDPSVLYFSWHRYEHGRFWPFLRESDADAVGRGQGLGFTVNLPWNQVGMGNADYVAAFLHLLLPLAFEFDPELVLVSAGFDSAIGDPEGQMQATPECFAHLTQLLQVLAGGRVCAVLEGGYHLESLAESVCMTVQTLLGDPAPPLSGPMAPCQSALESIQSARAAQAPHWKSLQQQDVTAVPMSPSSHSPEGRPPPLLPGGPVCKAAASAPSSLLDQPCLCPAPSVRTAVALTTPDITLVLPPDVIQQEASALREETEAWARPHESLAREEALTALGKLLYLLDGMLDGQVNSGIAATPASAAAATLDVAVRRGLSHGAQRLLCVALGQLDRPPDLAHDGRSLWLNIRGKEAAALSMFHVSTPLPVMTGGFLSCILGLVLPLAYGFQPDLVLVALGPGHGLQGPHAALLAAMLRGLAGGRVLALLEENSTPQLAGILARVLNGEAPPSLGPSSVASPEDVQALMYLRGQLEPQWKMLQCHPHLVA
Description: Inhibition of HDAC10.

Test [6] deals with Cytochrome P450 3A4 (Homo sapiens, UniProt P08684). Nature of the test: Inhibition of CYP3A4. The class given is ADME.
Chain of Cytochrome P450 3A4 (P08684 whole entry): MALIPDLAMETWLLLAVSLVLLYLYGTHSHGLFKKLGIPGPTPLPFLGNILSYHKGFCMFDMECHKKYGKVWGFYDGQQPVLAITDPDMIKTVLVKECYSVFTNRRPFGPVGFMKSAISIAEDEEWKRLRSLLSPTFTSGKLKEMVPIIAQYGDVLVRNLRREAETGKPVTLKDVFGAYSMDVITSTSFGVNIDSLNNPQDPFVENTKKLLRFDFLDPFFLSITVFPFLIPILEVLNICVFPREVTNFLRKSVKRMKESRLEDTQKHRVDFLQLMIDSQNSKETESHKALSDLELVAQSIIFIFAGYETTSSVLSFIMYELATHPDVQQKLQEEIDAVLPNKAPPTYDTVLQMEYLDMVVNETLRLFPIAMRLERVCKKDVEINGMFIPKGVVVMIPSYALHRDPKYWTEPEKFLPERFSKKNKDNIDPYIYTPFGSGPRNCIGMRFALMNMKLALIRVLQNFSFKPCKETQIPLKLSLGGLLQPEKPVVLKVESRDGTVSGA

One may read the IC50 as the midpoint of a concentration-inhibition curve.

Molecules are shown by their SMILES.

On to `NC(=O)c1ccccc1Nc1cccc(OCCc2ccccc2)c1`, for which the inhibition entry in test [1] is “Dose-dependent effect”. The Activity entry in test [2] is “Dose-dependent effect”. Further, the half-inhibitory concentration (IC50) in test [3] was greater than 100 µM; in test [4], 1 µM; in test [5], greater than 30 µM; in test [6], greater than 10 µM.
